Consider 2 molecules from ChEMBL document CHEMBL1153760, “Identification and structure-activity relationships of chromene-derived selective estrogen receptor modulators for treatment of postmenopausal symptoms” (J Med Chem, 2009).

Active and inactive are the calls of the source. The calls are words filed in the database; no cut-off is given here.

In data set [1] the test system is Rattus norvegicus. Put plainly: Increase in uterine weight in po dosed ovariectomized rat osteopenia model administered daily measured after 2 weeks. Type of data set: functional, organism-based.
Data set [2] has as its system Rattus norvegicus. Nature of the data set: Decrease in bone resorption in ovariectomized rat assessed as decrease in urine deoxypyridinoline level at 0.1 mg/kg, po administered daily measured after 2 weeks. More on the design: dose 0.1 mg/kg. Type of data set: functional, organism-based. The method in brief:
(§1)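 Adult (>6 months) female rats, housed singly on a casein-based diet, ovariectomized under sterile conditions and anesthesia; 6-14 per group. From 24 h after surgery, daily oral gavage of an aqueous suspension in 0.5% Methocel for 2 or 6 weeks. […] Urine deoxypyridinoline measured as bone-resorption marker.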

The next data set concerns the target Estrogen receptor beta (Homo sapiens, UniProt Q92731). Put plainly: Inhibition of fluormone ES2 binding to estrogen receptor beta after 1 hr by fluorescence polarization assay.
For data set [3], the target named is T1, Estrogen receptor (Homo sapiens, UniProt P03372).
T1 sequence (P03372 whole entry): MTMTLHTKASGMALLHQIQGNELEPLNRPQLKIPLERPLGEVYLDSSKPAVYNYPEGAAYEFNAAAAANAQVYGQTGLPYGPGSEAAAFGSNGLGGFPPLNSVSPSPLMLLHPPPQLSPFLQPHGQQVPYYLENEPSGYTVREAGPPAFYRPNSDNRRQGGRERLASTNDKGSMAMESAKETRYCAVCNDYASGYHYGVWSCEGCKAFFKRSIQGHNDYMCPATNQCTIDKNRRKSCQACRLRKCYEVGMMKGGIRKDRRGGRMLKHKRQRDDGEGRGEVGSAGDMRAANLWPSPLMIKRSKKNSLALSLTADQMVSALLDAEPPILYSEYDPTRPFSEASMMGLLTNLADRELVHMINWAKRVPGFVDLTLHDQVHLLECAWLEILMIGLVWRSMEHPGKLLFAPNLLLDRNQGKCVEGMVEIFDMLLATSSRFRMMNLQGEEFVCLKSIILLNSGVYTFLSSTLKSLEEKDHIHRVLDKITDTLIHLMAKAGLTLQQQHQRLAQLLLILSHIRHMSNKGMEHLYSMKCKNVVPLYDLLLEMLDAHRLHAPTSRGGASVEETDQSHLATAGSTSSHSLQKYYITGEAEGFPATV
Nature of the data set: Displacement of radiolabeled estrogen from estrogen receptor alpha by scintillation counting.

The target in data set [4] is T1, Estrogen receptor. Put plainly: Antagonist activity at estrogen receptor in human Ishikawa cells assessed as 17-beta-estradiol-induced alkaline phosphatase activity after 3 days by chemiluminescence assay. Type of data set: functional, cell-based.
The species named for data set [5] is Rattus norvegicus. Nature of the data set: animal or person. Conditions: Uterus, 72 h, route oral. Type of data set: functional.
Data set [6] is described as follows: Oral bioavailability in rat at 10 mg/kg administered as single dose by LC-MS/MS analysis. Type of data set: ADME, organism-based. Conditions: in vivo. The method in brief: (§2)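 Single-dose rat pharmacokinetics. IV dosing at 1-3 mg/kg as a solution in 10% β-cyclodextrin; oral gavage at 10 mg/kg as a uniform suspension in 0.5% methylcellulose. Blood (0.5 mL) collected into heparinized tubes by orbital sinus puncture after dosing. Plasma extracted into acetonitrile with an internal standard and analysed by LC-MS-MS against standards to obtain PK parameters.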

Data set [7] is described as follows: Cmax in rats after 10 mg/kg oral dose. It is filed as ADME, organism-based. More on the design: dose 10 mg/kg, route oral. Conditions: rat, in vivo. The method in brief: as §2
Data set [8] can be described thus: Tmax in rat at 10 mg/kg, po administered as single dose by LC-MS/MS analysis. The note with it: in vivo. Type of data set: ADME, organism-based. More on the design: dose 10 mg/kg, route oral. The method in brief: as §2
Data set [9] is described as follows: Half life in rat at 10 mg/kg, po administered as single dose by LC-MS/MS analysis. More on the design: dose 10 mg/kg, route oral. Conditions: in vivo. Type of data set: ADME, organism-based. The method in brief: as §2
The nature of data set [10]: AUC in rat at 10 mg/kg, po administered as single dose by LC-MS/MS analysis. Type of data set: ADME, organism-based. More on the design: dose 10 mg/kg, route oral. Conditions: plasma. The method in brief:
as §2

Data set [11] relates to Rattus norvegicus. Nature of the data set: Metabolite Cmax in rats after 10 mg/kg JNJ-1968990 oral dose. Type of data set: ADME, organism-based. Details: dose 10 mg/kg, route oral. Conditions: in vivo. The method in brief:
as §2

Data set [12] concerns Rattus norvegicus. Put plainly: Metabolic stability in rat assessed as (R)-5-[4-(2-Dimethylamino-ethoxy)-phenyl]-11,12-dihydro-5H-6,13-dioxa-benzo[3,4]cyclohepta[1,2-a]naphthalene-2,8-diol Tmax at 10 mg/kg, po administered as single dose by LC-MS/MS analysis. It is filed as ADME, organism-based. Details: dose 10 mg/kg, route oral. The note with it: in vivo. The method in brief: as §2

The subject of data set [13] is Rattus norvegicus. Nature of the data set: Metabolite Cmax in rats after 10 mg/kg JNJ-26529126 oral dose. It is filed as ADME, organism-based. More on the design: dose 10 mg/kg, route oral. The note with it: in vivo. The method in brief:
as §2

In data set [14] the test system is Rattus norvegicus. Nature of the data set: Metabolic stability in rat assessed as (R)-5-[4-(2-Dimethylamino-ethoxy)-phenyl]-11,12-dihydro-5H-6,13-dioxa-benzo[3,4]cyclohepta[1,2-a]naphthalene-2,8-diol Tmax at 2 mg/kg, iv administered as single dose by LC-MS/MS analysis. Type of data set: ADME, organism-based. More on the design: dose 2 mg/kg, route intravenous. The note with it: in vivo. The method in brief:
as §2

Data set [15] deals with Rattus norvegicus. Nature of the data set: Metabolite Cmax in rats after 10 mg/kg JNJ-26529152 oral dose. It is filed as ADME, organism-based. More on the design: dose 10 mg/kg, route oral. Conditions: in vivo. The method in brief: as §2
Data set [16] concerns Rattus norvegicus. Nature of the data set: Metabolite Cmax in rats after 2 mg/kg JNJ-1968990 intravenous dose. More on the design: dose 2 mg/kg, route intravenous. It is filed as ADME, organism-based. The note with it: in vivo. The method in brief: as §2
The test system of data set [17] is Rattus norvegicus. Nature of the data set: Estrogenic activity in ovariectomized rat assessed as minor increase in uterine epithelial thickness at 0.1 to 1 mg/kg, po administered daily measured after 6 week by immunohistochemical analysis. It is filed as functional, organism-based.
Data set [18] has as its system Rattus norvegicus. Put plainly: Decrease in bone resorption in ovariectomized rat assessed as decrease in urine deoxypyridinoline level at 0.1 to 1 mg/kg, po administered daily measured after 2 weeks. It is filed as functional, organism-based. The method in brief: as §1
In data set [19] the test system is Rattus norvegicus. Put plainly: Decrease in plasma cholesterol level in po dosed ovariectomized rat osteopenia model administered daily measured after 2 weeks. Type of data set: functional, organism-based.
Data set [20] relates to Rattus norvegicus. Put plainly: Metabolic stability in rat assessed as 8-Methoxy-6R-(-)-[4-(2-piperidin-1-ylethoxy)phenyl]-11,12-dihydro-5H-6,13-dioxabenzo[3,4]cyclohepta-[1,2-a]naphthalen-2-ol Tmax at 10 mg/kg, po administered as single dose by LC-MS/MS analysis. Type of data set: ADME, organism-based. More on the design: dose 10 mg/kg, route oral. Conditions: in vivo. The method in brief: as §2

In data set [21] the test system is Rattus norvegicus. Put plainly: Metabolic stability in rat assessed as 8-Methoxy-6R-(-)-[4-(2-piperidin-1-ylethoxy)phenyl]-11,12-dihydro-5H-6,13-dioxabenzo[3,4]cyclohepta-[1,2-a]naphthalen-2-ol Tmax at 2 mg/kg, iv administered as single dose by LC-MS/MS analysis. It is filed as ADME, organism-based. More on the design: dose 2 mg/kg, route intravenous. The note with it: in vivo. The method in brief:
as §2

Chain of Estrogen receptor beta (Q92731 whole entry): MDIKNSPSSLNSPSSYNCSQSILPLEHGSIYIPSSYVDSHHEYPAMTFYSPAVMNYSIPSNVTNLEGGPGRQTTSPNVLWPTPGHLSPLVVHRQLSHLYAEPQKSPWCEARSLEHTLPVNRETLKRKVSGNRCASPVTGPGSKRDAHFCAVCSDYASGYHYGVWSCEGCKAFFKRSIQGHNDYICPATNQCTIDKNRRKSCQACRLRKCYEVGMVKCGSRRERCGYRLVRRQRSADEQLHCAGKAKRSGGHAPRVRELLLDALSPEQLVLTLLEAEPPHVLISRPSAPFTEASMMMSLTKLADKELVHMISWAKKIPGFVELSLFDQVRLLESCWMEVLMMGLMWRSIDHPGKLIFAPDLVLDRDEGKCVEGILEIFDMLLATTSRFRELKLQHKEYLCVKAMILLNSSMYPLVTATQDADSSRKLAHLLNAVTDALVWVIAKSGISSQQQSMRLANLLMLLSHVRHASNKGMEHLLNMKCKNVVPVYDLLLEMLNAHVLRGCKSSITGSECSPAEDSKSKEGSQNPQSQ

In the case of `Oc1ccc2c(c1)O[C@H](c1ccc(OCCN3CCCCC3)cc1)C1=C2CCOc2cc(O)ccc21`, the result in the data set with Rattus norvegicus [1] was inactive. For the same molecule, the outcome with Rattus norvegicus [2] was Active. Besides, the IC50 on Estrogen receptor beta was determined as 21 nM; at Estrogen receptor [3], 1.1 nM; on Estrogen receptor [4], 0.2 nM. The inhibition in vivo at 1 mg/kg in the data set listed under Rattus norvegicus [5] turned out to be 135%. In data set [6], this molecule came in with a bioavailability of 11%. The Cmax in data set [7] was found to be 91 ng/mL. Also, the figures for the time to peak (Tmax) (in data set [8]; with Rattus norvegicus [12]; with Rattus norvegicus [14]) were 5 h, 6 h and 8 h, respectively. In data set [9], this molecule gave a half-life of 4.8 h. In data set [10], the AUC is 1010 ng·h/mL. Further, the Cmax_metabolite with Rattus norvegicus [11] is 3.9 ng/mL; in the data set with Rattus norvegicus [13], 14 ng/mL; in the data set with Rattus norvegicus [15], 12 ng/mL; with Rattus norvegicus [16], 1.6 ng/mL.
For `COc1ccc2c(c1)O[C@H](c1ccc(OCCN3CCCCC3)cc1)C1=C2CCOc2cc(O)ccc21`, in the data set on Rattus norvegicus [1], the result was inactive. Moreover, the outcome with Rattus norvegicus [17], in the data set on Rattus norvegicus [18] and in the data set with Rattus norvegicus [19] was Active. Moreover, the IC50 at Estrogen receptor beta was 7 nM; at Estrogen receptor [3] it was 9 nM; at Estrogen receptor [4], 259 nM. Besides, the inhibition in vivo at 1 mg/kg in the data set listed under Rattus norvegicus [5] is 99%. In addition, the bioavailability in [6] came out at 58%. In [7], the highest level (Cmax) was 219 ng/mL. In addition, the time of peak concentration (Tmax) in data set [8] was 6 h; in the data set with Rattus norvegicus [20] it was 6 h; with Rattus norvegicus [21], 8 h. For the same molecule, the half-life in data set [9] is 19.8 h. In data set [10], this molecule gave an AUC of 6920 ng·h/mL. Further, the Cmax_metabolite in the data set on Rattus norvegicus [11] amounted to 33.3 ng/mL; in the data set on Rattus norvegicus [16], 7.6 ng/mL.

As usually defined, the IC50 is the concentration that gives 50% inhibition. The term inhibition in vivo denotes the change of the read-out against control, counted positive when it falls. In general, bioavailability refers to dose-corrected exposure relative to a reference, in per cent. A low value points to poor availability. A word on the Cmax: it is the peak of the concentration-time curve. The Tmax is the time at which the peak concentration occurs. By half-life is commonly meant the time in which the quantity being followed falls by half. What is called AUC is the area under the concentration-time curve, a measure of exposure. Read a low AUC as low exposure.
